Structures are written as SMILES. Calls of active or inactive are those of the source. No cut-off for these calls is given here. Bounds are passed on as bounds.

In test [1] the test system is Candida tropicalis. Nature of the test: Antifungal activity against Candida tropicalis assessed as growth inhibition in sabouraud broth after 14 days in presence of 10% inactivated bovine serum. Type of test: functional. The method, boiled down:
(§1)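 Broth dilution in Sabouraud broth, with or without 10% inactivated bovine serum, incubated 14 days. Read-out: concentration (µg/mL) giving complete or marked inhibition of growth. Tested in preliminary experiments.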

Test [2] has as its system Candida albicans. Nature of the test: Antifungal activity against Candida albicans assessed as growth inhibition in sabouraud broth after 14 days in presence of 10% inactivated bovine serum. Type of test: functional. The essentials:
as §1

Test [3] deals with Aspergillus fumigatus. Description: Antifungal activity against Aspergillus fumigatus assessed as growth inhibition in sabouraud broth after 14 days in presence of 10% inactivated bovine serum. Format: functional.
The test system of test [4] is Sporothrix schenckii. Nature of the test: Antifungal activity against Sporothrix schenckii assessed as growth inhibition in sabouraud broth after 14 days in presence of 10% inactivated bovine serum. Type of test: functional. The essentials:
as §1

In test [5] the test system is Candida albicans. Nature of the test: Antifungal activity against Candida albicans B2630 infected in ovariectomized and hysterectomized Wistar rat vaginal candidosis model at 1.25 mg/kg, po for 14 days by prophylactic treatment. Type of test: functional, organism-based. On the set-up: dose 1.25 mg/kg. The method, boiled down:
(§2)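 Female Wistar rats (100 g) were ovariectomized and hysterectomized under thalamonal anaesthesia. From 3 weeks later, and weekly thereafter, each received oestradiol undecanoate 100 µg in sesame oil s.c. Pseudooestrus was confirmed by vaginal smear. Rats were infected intravaginally with 8×10^5 C. albicans B 2630 cells in 0.2 mL saline. Compound in PEG 200 was given daily by gavage from the day of infection. Vaginal swab smears were taken on days 7, 11 and 14. Read-out: negative animals/total.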

Test [6] relates to Candida albicans. Description: Antifungal activity against Candida albicans B2630 infected in ovariectomized and hysterectomized Wistar rat vaginal candidosis model at 2.5 mg/kg, po for 14 days by prophylactic treatment. Type of test: functional, organism-based. Also noted: dose 2.5 mg/kg. The essentials: as §2
Test [7] deals with Candida albicans. Description: Antifungal activity against Candida albicans B2630 infected in ovariectomized and hysterectomized Wistar rat vaginal candidosis model at 5 mg/kg, po for 14 days by prophylactic treatment. Format: functional. The essentials: as §2
In test [8] the test system is Candida albicans. Nature of the test: Antifungal activity against Candida albicans B2630 infected in ovariectomized and hysterectomized Wistar rat vaginal candidosis model at 2.5 mg/kg, po for 11 days by prophylactic treatment. Type of test: functional, organism-based. On the set-up: dose 2.5 mg/kg.
The subject of test [9] is Candida albicans. Description: Antifungal activity against Candida albicans B2630 infected in ovariectomized and hysterectomized Wistar rat vaginal candidosis model at 5 mg/kg, po for 5 days by prophylactic treatment. On the set-up: dose 5 mg/kg. Format: functional, organism-based.
The subject of test [10] is Candida albicans. Nature of the test: Antifungal activity against Candida albicans B2630 infected in guinea pig cutaneous candidosis model at 0.63 mg/kg, po for 14 days measured on day 21. Format: functional, organism-based. On the set-up: dose 0.63 mg/kg. The method, boiled down: (§3)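 Guinea pig cutaneous candidosis. Compound dissolved in PEG 200, given by oral gavage once daily for 14 consecutive days; placebo group included. Read-out: ratio of infection-negative animals to total at day 21.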

Test [11] relates to Candida albicans. Description: Antifungal activity against Candida albicans B2630 infected in guinea pig cutaneous candidosis model at 2.5 mg/kg, po for 14 days measured on day 21. Type of test: functional, organism-based. On the set-up: dose 2.5 mg/kg. The method, boiled down:
as §3

Test [12] concerns Candida albicans. Description: Antifungal activity against Candida albicans B2630 infected in guinea pig cutaneous candidosis model at 10 mg/kg, po for 14 days measured on day 21. Type of test: functional, organism-based. Also noted: dose 10 mg/kg. The method, boiled down:
as §3

The test system of the next test is Coccidioides immitis. Nature of the test: Antifungal activity against Coccidioides immitis infected in mouse coccidioidomycosis model assessed as cell killing activity at 40 mg/kg, po od for 2.5 weeks relative to control. Type of test: functional.
The subject of test [13] is Microsporum canis. Nature of the test: Antifungal activity against Microsporum canis assessed as growth inhibition in sabouraud broth after 14 days. Format: functional. The essentials:
as §1

Test [14] has as its system Trichophyton mentagrophytes. Description: Antifungal activity against Trichophyton mentagrophytes assessed as growth inhibition in sabouraud broth after 14 days. Format: functional. The method, boiled down:
as §1

In the next test the test system is Trichophyton rubrum. Description: Antifungal activity against Trichophyton rubrum assessed as growth inhibition in sabouraud broth after 14 days. Type of test: functional. The essentials: as §1
A further test deals with Cryptococcus neoformans. Description: Antifungal activity against Cryptococcus neoformans assessed as growth inhibition in sabouraud broth after 14 days. Type of test: functional. The method, boiled down: as §1
Test [15] relates to Candida tropicalis. Nature of the test: Antifungal activity against Candida tropicalis assessed as growth inhibition in sabouraud broth after 14 days. Format: functional. The essentials: as §1
The test system of test [16] is Candida albicans. Description: Antifungal activity against Candida albicans assessed as growth inhibition in sabouraud broth after 14 days. Type of test: functional. The essentials: as §1
Test [17] concerns Aspergillus fumigatus. Nature of the test: Antifungal activity against Aspergillus fumigatus assessed as growth inhibition in sabouraud broth after 14 days. Type of test: functional.
Test [18] concerns Sporothrix schenckii. Description: Antifungal activity against Sporothrix schenckii assessed as growth inhibition in sabouraud broth after 14 days. Format: functional. The method, boiled down:
as §1

Another test has as its system Saprolegnia. Nature of the test: Antifungal activity against Saprolegnia Sp. assessed as growth inhibition in sabouraud broth after 14 days. Type of test: functional. The essentials: as §1
The subject of another test is Phialophora verrucosa. Description: Antifungal activity against Phialophora verrucosa assessed as growth inhibition in sabouraud broth after 14 days. Type of test: functional. The method, boiled down:
as §1

In test [19] the test system is Erysipelothrix rhusiopathiae. Nature of the test: Antifungal activity against Erysipelothrix insidiosa assessed as growth inhibition in sabouraud broth after 14 days. Type of test: functional. The method, boiled down:
as §1

Test [20] concerns Staphylococcus haemolyticus. Nature of the test: Antifungal activity against Staphylococcus haemolyticus assessed as growth inhibition in sabouraud broth after 14 days. Format: functional. The method, boiled down: as §1
The subject of a further test is Streptococcus pyogenes. Description: Antifungal activity against Streptococcus pyogenes assessed as growth inhibition in sabouraud broth after 14 days. Format: functional. The method, boiled down:
as §1

Test [21] has as its system Microsporum canis. Description: Antifungal activity against Microsporum canis assessed as growth inhibition in sabouraud broth after 14 days in presence of 10% inactivated bovine serum. Format: functional. The essentials: as §1
Test [22] concerns Trichophyton mentagrophytes. Description: Antifungal activity against Trichophyton mentagrophytes assessed as growth inhibition in sabouraud broth after 14 days in presence of 10% inactivated bovine serum. Type of test: functional. The essentials: as §1

Turning to `CC(=O)N1CCN(c2ccc(OCC3COC(Cn4ccnc4)(c4ccc(Cl)cc4Cl)O3)cc2)CC1` (racemic) [KETOCONAZOLE], the GI with Candida tropicalis [1] stood at 0.1 µg/mL; in the test with Candida albicans [2], 1 µg/mL; with Aspergillus fumigatus [3], 10 µg/mL; in the test with Sporothrix schenckii [4], 1 µg/mL; in the test with Microsporum canis [13] it was 10 µg/mL; in test [14], 0.1 µg/mL. The GI in the test on Trichophyton rubrum worked out at 1 µg/mL; in the test with Cryptococcus neoformans, 1 µg/mL; in the test on Candida tropicalis [15], 1 µg/mL; in the test on Candida albicans [16], 10 µg/mL; with Aspergillus fumigatus [17], 100 µg/mL; with Sporothrix schenckii [18] it was 1 µg/mL. Moreover, the GI came out at 1 µg/mL in the test with Saprolegnia; 1 µg/mL with Phialophora verrucosa; 10 µg/mL in test [19]; 100 µg/mL in [20]; 10 µg/mL with Streptococcus pyogenes; 1 µg/mL with Microsporum canis [21]. Also, the GI in [22] was 0.1 µg/mL. In addition, the result in the test on Candida albicans [5], in the test on Candida albicans [6], with Candida albicans [9], in the test on Candida albicans [11] and in the test with Candida albicans [12] was Active. The Activity in the test with Candida albicans [7] is reported as 100%; in the test with Coccidioides immitis, more than 60%. Further, the outcome with Candida albicans [8] and with Candida albicans [10] was inactive.

Take `Clc1ccc(COC(Cn2ccnc2)c2ccc(Cl)cc2Cl)c(Cl)c1` (configuration not stated) [MICONAZOLE]: the GI in the test with Candida tropicalis [1] is more than 10 µg/mL; in the test on Candida albicans [2], more than 10 µg/mL; in the test with Aspergillus fumigatus [3] it was more than 10 µg/mL; with Sporothrix schenckii [4] it was 10 µg/mL; in the test with Microsporum canis [13] it was 1 µg/mL; in [14], 0.01 µg/mL. Besides, the GI with Trichophyton rubrum stood at 1 µg/mL; in the test with Cryptococcus neoformans, 1 µg/mL; with Candida tropicalis [15] it was 1 µg/mL; with Candida albicans [16] it was 10 µg/mL; with Aspergillus fumigatus [17], 10 µg/mL; with Sporothrix schenckii [18] it was 1 µg/mL. In addition, the GI with Saprolegnia was found to be 10 µg/mL; in the test on Phialophora verrucosa it was 100 µg/mL; in test [19], 0.01 µg/mL; in test [20], 10 µg/mL; in the test on Streptococcus pyogenes, 0.01 µg/mL; in the test on Microsporum canis [21], 10 µg/mL. For the same compound, the GI in [22] amounted to 0.1 µg/mL.

The values are drawn from ChEMBL document CHEMBL3244113, “Antimycotic imidazoles. part 4. Synthesis and antifungal activity of ketoconazole, a new potent orally active broad-spectrum antifungal agent” (1979).
